Bioassay records from PubChem.
This is a sample that favours compounds with a hit; in the whole collection about 4.9% have one here.
APP 5'UTR act: activators of APP 5'UTR luciferase reporter, primary screen, SH-SY5Y cells | activation, % at 2 µM | 190,000 tested, 1% active | SH-SY5Y APP 5'UTR luciferase reporter, luminescence; zero percent = DMSO vehicle wells | AID 1276, 2008;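 active = activation above a set limit, based on mean plus 3 SD of controls, cut at about 140% in these data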
STAT3 activator: IL-6 driven STAT3 reporter potentiators, primary screen, U3A cells, luciferase, luminescence, MLSCN library | AID 871, 2007 | 190,000 tested, 0.91% active | activation (% of control), % at 5.6 µM | IL-6 STAT3-luciferase reporter; 100% = signal with IL-6 EC80 alone;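 active = activation above the screen-wide mean of compound activation plus 3 SD, cut at about 130% in these data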;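 also: 0% = background luminescence of wells with medium and substrate only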
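Assay system – human STAT1-deficient U3A cells with stable STAT3-luciferase reporter · Also added – IL-6 (33 ng/mL) · Schedule – compound 1 h, then IL-6 6 h at 37 °C · Technique – reporter luminescence signal · Evaluation – % activation versus median of IL-6-stimulated wells · Benchmarks – IL-6-only wells as 100% reference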
STAT3 blocker: IL-6 driven STAT3 reporter inhibitors, primary screen, U3A cells, luciferase, luminescence, MLSCN library. IL-6 STAT3-luciferase reporter; host cell line lacks STAT1. inhibition, % at 5.5 µM. 190,000 tested, 0.89% active;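 active = inhibition above the mean inhibition across all screened compounds plus 3 SD, cut at about 44% in these data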;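 also: 0% = DMSO only wells and 100% = 100 µM nifuroxazide control wells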
NF-kB expr up: activators of NF-kB expression in neurons, primary screen, cell-based, HTS; human neuronal cells, NF-kB reporter expression; active compounds read high; AID 1239, 2008; 190,000 tested, 1.6% active; fold change at 12.5 µM; in the data active = fold change above about 3.3
STAT1 act: STAT1 signaling activators, primary screen, cell-based, HTS, luciferase reporter | 200,000 tested, 2.6% active | NIH 3T3 STAT1-luciferase reporter, IFN-gamma, luminescence; 100% = IFN-gamma alone, no compound | activation (% of control), % at 5.5 µM | AID 932, 2007;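 active = activation above the screen-wide mean activation plus 3 SD, cut at about 130% in these data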;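 also: raw ratio to IFN-gamma control signal so 100% means no change and 0% no light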
STAT1 blocker: STAT1 signaling inhibitors, primary screen, cell-based, HTS, luciferase reporter | NIH 3T3 STAT1-luciferase reporter, IFN-gamma, luminescence | inhibition, % at 5.5 µM | 200,000 tested, 0.35% active;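 active = inhibition above a set limit, the mean inhibition across all tested compounds plus 3 SD, cut at about 34% in these data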;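 also: 0% = IFN-gamma with DMSO and 100% = IFN-gamma with 300 µM nifuroxazide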
* = called active by the depositor; / = no result given.

SMILES	APP 5'UTR act	STAT3 activator	STAT3 blocker	NF-kB expr up	STAT1 act	STAT1 blocker
Cc1ccc(NC2Nc3cc(C)nn3S2)c(C)c1 (configuration not stated)	62	89	21	2.7	142*	-48
Cc1ccc2nsnc2c1NC(=O)COc1ccccc1	3	104	8	1.1	103	-4
COc1ccc(/C=C2\CCc3ccccc3C2=O)cc1OC	62	105	4	3.6*	94	7
CCn1ncc(/C=C/C(=O)c2ccccc2)c1C	198*	113	-17	2.1	133*	-35
O=c1[nH]c(CSc2nc3ccccc3[nH]2)nc2c1cnn2-c1ccccc1	-1	87	14	0.65	104	-4
CC(NC(=O)COC(=O)c1ccc(N(C)C)cc1)c1ccccc1 (configuration not stated)	3	97	11	0.92	107	-9
COC(=O)c1[nH]c2ccc(C)cc2c1NC(=O)CN1CCCc2ccccc21	14	135*	-40	0.75	92	9
O=C(COC(=O)c1ccc(O)cc1)Nc1ccccc1[N+](=O)[O-]	0	87	20	1.2	98	2
O=C(CSc1nncc2ccccc12)N1CCCCC1	22	110	-5	1.9	130*	-32
Nc1ccc(-c2cn3cccnc3n2)cc1	26	92	15	1.3	115	-19
COc1ccc(C(=O)c2c(C)c3cc(C)ccc3n2CC(O)CN2CCOCC2)cc1 (configuration not stated)	-23	100	3	0.79	101	-1
Cc1ccc(NC(=O)N/C=C/c2ccco2)cc1C	13	97	11	1.3	103	-3
CCN(CC)S(=O)(=O)c1ccc(C)c(C(=O)Oc2cccc(-c3cnc4ccccc4n3)c2)c1	96	108	-12	1.3	105	-3
COc1ccc(C)cc1NC(=O)c1cc2c(s1)CCC2	14	112	-19	1.3	111	-12
O=[N+]([O-])c1ccc(Cc2nnc(-c3ccccc3Cl)o2)cc1	166*	81	31	3.6*	97	3
O=C1CC(/C=C/c2cccnc2)=Nc2ccccc2N1	24	98	2	1.8	94	7
CCCOc1ccc2cc(-c3ccccn3)c(=O)oc2c1	123	21	98*	1.2	65	39*
O=C(NCCCc1ccccc1)c1cnc2n(c1=O)CCS2	47	115	-14	1.9	139*	-38
S=C(Nc1ccccc1)c1nc2ccccc2s1	101	131	-32	2.4	138*	-42
CC(C)(C)c1ccc(/C=N/OCC(=O)NCc2ccc(F)cc2)cc1	1	99	0	0.91	108	-9
O=C(Nc1ccc(Cl)cc1F)c1ccccc1Br	120	97	2	5.7*	148*	-51
O=C(NCCc1ccccc1)Nc1ccc(Cl)cc1	/	107	-8	2.8	147*	-53
CSc1nc2ccc(NC(=O)C3CCCO3)cc2s1 (configuration not stated)	29	96	8	2.1	132*	-34
c1ccc(-c2nc(-c3ccncc3)no2)cc1	103	94	9	2.2	138*	-41
Cc1ccc(C(=O)Nc2nnc(NC(=S)Nc3ccccc3)s2)cc1	8	69	40	1.6	118	-22
SMILES	APP 5'UTR act	STAT3 activator	STAT3 blocker	NF-kB expr up	STAT1 act	STAT1 blocker
Cc1cc(Cl)ccc1OCc1cn2cccnc2n1	94	91	17	3	133*	-36
N#C/C(=N\Nc1ccccc1F)C(=N)N1CCCCC1	88	112	-12	4*	148*	-57
Cc1ccc(N/N=C(\C#N)C(=N)N2CCCCCC2)cc1	168*	95	16	5.9*	136*	-41
O=C(Nc1ccccc1)ON=C1CCCC1	9	92	13	1.7	104	-4
COC(=O)C1NN=C(C(=O)c2ccc(Cl)cc2)C1c1ccc(OC)cc1 (configuration not stated)	0	99	-1	1.2	100	2
Cc1cc(C(=O)CN2C(=O)C(=O)N(Cc3ccccc3)C2=O)c(C)n1-c1ccccc1F	33	104	-4	0.88	103	-2
CCOC(=O)N1CCN(C(=S)NC(=O)c2ccc(F)c(F)c2)CC1	13	103	0	0.96	104	-6
O=c1c2nnn(-c3ccc(Br)cc3)c2ncn1Cc1ccccn1	-5	94	10	1.2	98	2
O=C(Nc1nc(-c2ccc(Cl)cc2Cl)cs1)c1ccc(OCC2CCCO2)cc1 (configuration not stated)	11	98	5	0.52	108	-9
c1ccc(-c2noc(CN3CCN(c4cnccn4)CC3)n2)cc1	9	111	-7	/	105	-7
Cc1ccc(NC(=O)ON=C2CCCC2)cc1	38	104	-4	1.1	130*	-33
Oc1[nH]c2ccccc2c1N=Nc1ccccc1F	66	154*	-69	4.1*	151*	-58
CC(C)C(Nc1ncnc2c1oc1ccccc12)C(=O)O (configuration not stated)	17	124	-22	/	91	8
C1=C(c2cccc3ccccc23)N2CCN=C2S1	-18	150*	-54	1.1	91	10
CC(=O)Oc1ccc2c(=O)c(-c3nc4ccccc4s3)coc2c1	196*	72	39	2.9	108	-9
C/C(O)=C(/N=O)C(=O)Nc1ccccc1	11	102	1	1.1	111	-12
c1ccc(-c2noc(CCC3CCCC3)n2)cc1	12	104	-3	2.3	113	-16
O=C(Nc1ccccc1O)c1ccc(NS(=O)(=O)c2cccc3cccnc23)cc1	47	/	/	12*	94	6
CCC1(C)Cc2sc3c(=O)[nH]c(=S)[nH]c3c2CO1 (configuration not stated)	4	103	0	1.1	101	-3
Cc1ccc(OCC(=O)c2ccc(Cl)s2)c([N+](=O)[O-])n1	19	100	2	0.86	102	-2
COc1ccc(C(C)(C)C)cc1NC(=O)CNc1cccc2ccccc12	-3	136*	-40	0.93	97	3
Cc1nn(-c2ccccc2)c(Cl)c1/C=N/Nc1ccc(Cl)c(C(=O)O)c1	74	63	44*	10*	62	42*
